Data: ChEMBL document CHEMBL3872269, “Design, synthesis and cytotoxic activities of scopoletin-isoxazole and scopoletin-pyrazole hybrids” (Bioorg Med Chem Lett, 2017)

Assays:
[1] = Growth inhibition of human HCT116 cells after 48 hrs by MTT assay; assay type: functional, cell-based; conditions: HCT-116, 48 h
Procedure, shortened: (§1)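 In vitro cytotoxicity screen on human cell lines. Value reported as IC50, the concentration causing 50% inhibition of the cells.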

[2] = Growth inhibition of human SW620 cells after 48 hrs by MTT assay; assay type: functional, cell-based; conditions: SW-620, 48 h; procedure, shortened: as §1
[3] = Growth inhibition of human HFL1 cells after 48 hrs by MTT assay; assay type: cell-based; conditions: HFL1, 48 h; procedure, shortened: as §1
[4] = Growth inhibition of human HuH7 cells after 48 hrs by MTT assay; assay type: functional, cell-based; conditions: Huh-7, 48 h; procedure, shortened: as §1

Structure (SMILES) | IC50 [1] [µM] | IC50 [2] [µM] | IC50 [3] [µM] | IC50 [4] [µM]
COc1cc2ccc(=O)oc2cc1OC(=O)c1c(C)noc1-c1ccccc1 | 22.7 | 23.4 | 69.3 | > 25
COc1cc2cc(NC(=O)c3c(C)noc3-c3ccccc3F)c(=O)oc2cc1OCCN1CCOCC1 | 15.6 | 13.9 | 68.5 | 14.7
COc1cc2ccc(=O)oc2cc1OC(=O)c1c(-c2ccc([N+](=O)[O-])cc2)n[nH]c1C | > 25 | > 25 | – | > 25
COc1cc2ccc(=O)oc2cc1OC(=O)c1c(C)noc1-c1ccc([N+](=O)[O-])cc1 | 9.21 | 9.83 | 90.9 | 8.76
COc1cc2ccc(=O)oc2cc1OC(=O)c1c(-c2ccccc2F)n[nH]c1C | > 25 | > 25 | – | > 25
COc1cc2ccc(=O)oc2cc1OC(=O)c1c(-c2ccc(Cl)cc2)n[nH]c1C | 13.8 | 17.1 | 47 | 16.2
COc1cc2cc(NC(=O)c3c(C)noc3-c3ccccc3)c(=O)oc2cc1OCCN1CCOCC1 | 20.9 | > 25 | – | > 25
COc1cc2ccc(=O)oc2cc1OC(=O)c1c(C)noc1-c1ccccc1F | > 25 | > 25 | – | > 25
COc1cc2cc(NC(=O)c3c(C)noc3-c3ccc(Cl)cc3)c(=O)oc2cc1OCCN1CCOCC1 | > 25 | > 25 | – | > 25
COc1cc2ccc(=O)oc2cc1OC(=O)c1c(-c2ccccc2)n[nH]c1C | > 25 | > 25 | – | > 25
COc1cc2cc(NC(=O)c3c(C)noc3-c3ccc([N+](=O)[O-])cc3)c(=O)oc2cc1OCCN1CCOCC1 | 10.3 | 10.5 | 74.2 | 12.1
COc1cc2ccc(=O)oc2cc1OC(=O)c1c(C)noc1-c1ccc(Cl)cc1 | 10.9 | 12.7 | 42.2 | 12.4
COc1cc2ccc(=O)oc2cc1O [SCOPOLETIN] | > 25 | > 25 | – | > 25
CCN(CC)CCNC(=O)c1c(C)[nH]c(/C=C2\C(=O)Nc3ccc(F)cc32)c1C [SUNITINIB] | 5.62 | 6.25 | – | 3.03
